Here are results for 1 molecule from paper PMC6559718 (Journal of biomolecular screening, 2016).

The structures appear in SMILES notation.

The nature of series [1]: in vitro. The note with it: Saccharomyces cerevisiae.
Series [2] addresses T1, human ANT1 (Homo sapiens, UniProt P12235).
T1 sequence (P12235 1-298): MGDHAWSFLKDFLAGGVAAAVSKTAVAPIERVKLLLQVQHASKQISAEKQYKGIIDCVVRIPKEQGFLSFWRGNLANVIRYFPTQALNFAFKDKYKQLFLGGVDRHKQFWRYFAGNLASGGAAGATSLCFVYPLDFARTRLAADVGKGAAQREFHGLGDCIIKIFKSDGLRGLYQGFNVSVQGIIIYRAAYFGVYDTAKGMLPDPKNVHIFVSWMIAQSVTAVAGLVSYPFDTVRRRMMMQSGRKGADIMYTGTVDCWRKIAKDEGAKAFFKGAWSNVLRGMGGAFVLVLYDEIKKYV
In words: ADP/ATP exchange with isolated yeast mitochondria expressing hANT1. It is filed as biochemical.

The test system of series [3] is yeast strain expressing hANT4. As to the kind of experiment: microbe, parasite or virus in culture. It is filed as cell-based. Conditions: Saccharomyces cerevisiae, read-out: Activity hANT4 IC50.
Series [4] relates to yeast strain expressing hANT1. As to the kind of experiment: microbe, parasite or virus in culture. Type of series: cell-based. The note with it: Saccharomyces cerevisiae, read-out: Activity hANT1 IC50.
Series [5] is described as follows: in vitro. Conditions: Saccharomyces cerevisiae. This is another data set of the same source.
The test system of another series is MiaPaCa-2 cells. In words: Oxygen consumption rate in MiaPaCa-2 cells. It is filed as cell-based, human. The note with it: after ADP addition, leelamine 50 pM as printed. In outline: (§1)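 Cells were kept in RPMI1640 with 10% FBS, plated at 20,000/well, and incubated overnight at 37 °C in 5% CO2. Before the assay, medium was replaced with MAS buffer (mannitol/sucrose/KH2PO4/MgCl2/HEPES/EGTA, 0.2% fatty-acid-free BSA, pH 7.4) plus 10 mM pyruvate and […]. Sequential injections were atpenin A5, 3.5 mM ADP, plasma membrane permeabilizer, then test compound or cATR control. OCR was read on an extracellular flux analyzer.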

The next series deals with T2, human ANT4 (Homo sapiens, UniProt Q9H0C2).
T2 sequence (Q9H0C2 1-315): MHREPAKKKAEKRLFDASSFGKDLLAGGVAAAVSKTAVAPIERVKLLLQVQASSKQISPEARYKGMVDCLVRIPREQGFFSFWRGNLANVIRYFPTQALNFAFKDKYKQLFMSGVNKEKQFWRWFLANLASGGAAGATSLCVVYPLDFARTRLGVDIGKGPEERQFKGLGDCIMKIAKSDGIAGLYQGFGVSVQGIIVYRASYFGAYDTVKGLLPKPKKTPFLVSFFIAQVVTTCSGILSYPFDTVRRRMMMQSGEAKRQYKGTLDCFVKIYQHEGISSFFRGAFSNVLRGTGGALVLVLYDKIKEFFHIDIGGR
As to the kind of experiment: ADP/ATP exchange with isolated yeast mitochondria expressing hANT4. Type of series: biochemical.

In series [6] the target is T1, human ANT1. In words: ADP/ATP exchange with Lactococcus lactis expressing hANT1. It is filed as biochemical.
Series [7] is described as follows: in vitro. The note with it: Saccharomyces cerevisiae. The source holds these as a separate data set.
Series [8] in a line: in vitro. Conditions: Saccharomyces cerevisiae. This is another data set of the same source.
The target in series [9] is T3, human ANT3 (Homo sapiens, UniProt P12236).
T3 sequence (P12236 1-298): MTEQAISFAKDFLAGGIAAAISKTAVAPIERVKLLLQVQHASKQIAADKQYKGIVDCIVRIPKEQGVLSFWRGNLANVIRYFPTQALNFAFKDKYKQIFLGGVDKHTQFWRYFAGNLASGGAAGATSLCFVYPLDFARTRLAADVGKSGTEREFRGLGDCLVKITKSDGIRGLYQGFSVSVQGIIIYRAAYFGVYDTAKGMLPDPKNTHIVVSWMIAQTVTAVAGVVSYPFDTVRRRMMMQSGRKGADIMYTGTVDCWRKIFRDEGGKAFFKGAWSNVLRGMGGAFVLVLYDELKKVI
In words: ADP/ATP exchange with Lactococcus lactis expressing hANT3. Type of series: biochemical.

For series [10], the system named is yeast strain expressing hANT3. In words: microbe, parasite or virus in culture. It is filed as cell-based. The note with it: Saccharomyces cerevisiae, read-out: Activity hANT3 IC50.
A further series relates to HCT116 cells. As to the kind of experiment: Oxygen consumption rate in HCT116 cells. It is filed as cell-based, human. Conditions: after ADP addition, leelamine 50 pM as printed. An outline of the steps:
as §1

Series [11] addresses T4, human ANT2 (Homo sapiens, UniProt P05141).
T4 sequence (P05141 1-298): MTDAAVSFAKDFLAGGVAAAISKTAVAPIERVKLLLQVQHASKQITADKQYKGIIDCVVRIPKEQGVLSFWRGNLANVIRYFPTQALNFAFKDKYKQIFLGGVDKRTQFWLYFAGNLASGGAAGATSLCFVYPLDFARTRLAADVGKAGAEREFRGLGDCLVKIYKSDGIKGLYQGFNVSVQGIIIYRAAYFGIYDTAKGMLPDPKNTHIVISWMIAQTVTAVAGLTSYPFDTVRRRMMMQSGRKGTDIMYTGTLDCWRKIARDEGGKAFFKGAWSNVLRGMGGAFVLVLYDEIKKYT
In words: ADP/ATP exchange with isolated yeast mitochondria expressing hANT2. Type of series: biochemical.

In series [12] the test system is yeast strain expressing hANT2. In words: microbe, parasite or virus in culture. It is filed as cell-based. Conditions: Saccharomyces cerevisiae, read-out: Activity hANT2 IC50.
For another series, the system named is human ANT isoforms. In words: ADP/ATP exchange in L. lactis, human ANT isoforms. Type of series: biochemical. The note with it: single-concentration test of compounds selected from the yeast growth assay.
Series [13] addresses T3, human ANT3. As to the kind of experiment: ADP/ATP exchange with isolated yeast mitochondria expressing hANT3. Type of series: biochemical.
The target in series [14] is T4, human ANT2. In words: ADP/ATP exchange with Lactococcus lactis expressing hANT2. Type of series: biochemical.

A word on the IC50: it is the concentration that inhibits the measured activity by half. For `Cc1cc(C(C#N)c2ccc(Cl)cc2)c(Cl)cc1NC(=O)c1cc(I)cc(I)c1O` (stereo not shown) [Closantel], the IC50 in the series “in vitro [1]” was above 100 µM; against human ANT1 [2], 52 ± 15 µM; in series [3] it was 9.6 ± 8.7 µM; in [4] it was 4.7 ± 0.8 µM; in the series “in vitro [5]”, above 100 µM; on human ANT4, 64 ± 25 µM. Moreover, the IC50 against human ANT1 [6] was 15 ± 2.8 µM; in “in vitro [7]” it was above 100 µM; in “in vitro [8]”, above 100 µM; against human ANT3 [9] it was 47 ± 11 µM; in [10], 6.3 ± 2.3 µM; against human ANT2 [11] it was 92 ± 32 µM. The IC50 in series [12] was 6.1 ± 2.4 µM; against human ANT3 [13], 100 ± 32 µM; on human ANT2 [14] it was 24 ± 4.2 µM. Also, the “oxygen consumption rate (OCR)” value in the series on MiaPaCa-2 cells is on record as “Neither CD437 nor closantel produced an appreciable level of reduction of OCR”; in the series with HCT116 cells, “inhibited OCR”. For the same molecule, the “selectivity for hANT1 over hANT3” value at human ANT1 [6] (L. lactis assay) is ~ 3 fold. Also, the “inhibition of [3H]ADP uptake by L. lactis” value with human ANT isoforms is “inhibited”.
